Laboratory results taken from ChEMBL document CHEMBL4354825, “Design and Synthesis of Basic Selective Estrogen Receptor Degraders for Endocrine Therapy Resistant Breast Cancer” (J Med Chem, 2019).
Calls of active or inactive are those of the source. The rule behind the calls is not given here.

What was measured:
Rattus norvegicus [1] = assay: Induction of uterotrophic activity in Sprague-Dawley rat assessed as increase in uterine weight at 10 mg/kg, po administered for 3 days and measured after 24 hrs of last dosing by hematoxylin eosin staining based imaging analysis; type: functional, organism-based
How it was run: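 Female Sprague-Dawley rats were dosed from day 19 of age once daily for 3 days: 10 mg/kg p.o. in 2% Tween 80/0.5% methylcellulose. EE2 (0.1 mg/kg p.o., peanut oil) was the positive control. Uteri were excised and weighed 24 h after the last dose; one half was fixed in 4% paraformaldehyde for H&E histology.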

T47D [2] = assay: Cytotoxicity against human T47D 3D spheroid cells assessed as reduction in tumor cell viability at 10 nM incubated for 14 days by celltiter-glo 3D cell viability assay
Homo sapiens [3] = organism: Homo sapiens; assay: Cytotoxicity against human MCF7:WS8 3D spheroid cells assessed as reduction in tumor cell viability at 10 nM incubated for 14 days by celltiter-glo 3D cell viability assay
Homo sapiens [4] = organism: Homo sapiens; assay: Cytotoxicity against human MCF7:WS8 3D spheroid cells assessed as reduction in tumor spheroid size at 10 nM incubated for 14 days
[5] = Antiproliferative activity against human MCF7:5C cells assessed as reduction in cell viability incubated for 7 days by Hoechst 33258 dye based assay relative to control; type: functional; settings: 168 h
How it was run: (§1)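 Cells were seeded at 5000 per well; MCF7:WS8 had been estrogen-stripped for 2 days first. Compounds were serially diluted in DMSO, with 0.01% DMSO as vehicle. The medium was removed on day 5 (MCF7:WS8) or day 7 (MCF7:5C), and cells were lysed by freezing at −80 °C overnight. DNA was measured by Hoechst 33258 fluorescence. Maximum efficacy was normalized to vehicle (0%) and no cells (100%); at least three biological replicates.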

Rattus norvegicus [6] = assay: Induction of uterotrophic activity in Sprague-Dawley rat assessed as increase in uterine weight at 2 mg/kg, sc administered for 3 days and measured after 24 hrs of last dosing by hematoxylin eosin staining based imaging analysis; type: functional, organism-based
How it was run: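 Female Sprague Dawley rats, 12 days old, were housed with foster dams (6 per dam) and acclimated for one week. From day 19 they received 3 daily doses of 2 mg/kg s.c. in peanut oil. Animals were killed 24 h after the last dose, and uteri were excised, trimmed of fat and mesentery, and weighed. Half of each uterus was fixed in 4% paraformaldehyde, paraffin embedded and stained with H&E.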

[7] = Drug concentration in C57BL/6 mouse brain at 5 mg, sc measured after 2 hrs by LC/MS-MS analysis; type: ADME, organism-based; settings: read-out: Drug uptake
How it was run: (§2)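 PK screen in female C57BL/6 mice (N = 3 per time point) given 5 mg s.c. single dose; mice perfused, plasma and brain collected postmortem at 0.5 and 2 h; analyte quantified by LC-MS/MS in MRM mode against standard curves prepared in the matching matrix with a common internal standard; mean and s.d. reported.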

[8] = Drug concentration in C57BL/6 mouse brain at 5 mg, sc measured after 0.5 hrs by LC/MS-MS analysis; type: ADME, organism-based; settings: read-out: Drug uptake; how it was run: as §2
MCF7:TAM1 [9] = assay: Cytotoxicity against human MCF7:TAM1 3D spheroid cells assessed as reduction in tumor cell viability at 10 nM incubated for 14 days by celltiter-glo 3D cell viability assay
[10] = Plasma concentration in C57BL/6 mouse at 5 mg, sc measured after 0.5 hrs by LC/MS-MS analysis; type: ADME, organism-based; how it was run: as §2
[11] = Antiproliferative activity against human MCF7:WS8 cells assessed as reduction in cell viability incubated for 5 days by Hoechst 33258 dye based assay relative to control; type: functional; settings: MCF7:WS8, 120 h; how it was run: as §1
T47D [12] = assay: Cytotoxicity against human T47D 3D spheroid cells harboring D538G mutant assessed as reduction in tumor cell viability at 10 nM incubated for 14 days by celltiter-glo 3D cell viability assay
MCF7:TAM1 [13] = assay: Antitumor activity against human MCF7:TAM1 cells xenografted in athymic nude mouse assessed as tumor regression at 5 mg, sc measured after 4 weeks; type: functional, organism-based
How it was run: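 Ovariectomized athymic female nude mice, 4–6 weeks old, carrying MCF7:TAM1 tumours established in the mammary fat pad, with E2 supplied from 1.0 cm silastic capsules implanted s.c. Dosing was 5 mg/week s.c. in sesame oil. Tumour cross-sectional area was measured weekly with calipers as (length/2)×(width/2)×π, and mean area was plotted against time in weeks.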

[14] = Plasma concentration in C57BL/6 mouse at 5 mg, sc measured after 2 hrs by LC/MS-MS analysis; type: ADME, organism-based; how it was run: as §2
[15] = Antiproliferative activity against human MCF7:WS8 cells assessed as reduction in cell viability incubated for 5 days by Hoechst 33258 dye based assay; type: functional; settings: MCF7:WS8, 120 h; how it was run: as §1
T47D [16] = assay: Cytotoxicity against human T47D 3D spheroid cells harboring Y537S mutant assessed as reduction in tumor cell viability at 10 nM incubated for 14 days by celltiter-glo 3D cell viability assay
Mus musculus [17] = assay: In vivo degradation of ERalpha in C57BL/6 mouse at 50 mg/kg, po administered for 3 days and measured on day 3 by Western blot analysis; type: functional, organism-based
How it was run: (§3)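 Female C57BL/6J mice aged 9–12 weeks were dosed at 50 mg/kg p.o. in PEG 400/10% HPCD (1:9 v/v). Regimens were a single dose with sacrifice at 5 h, or 3 daily doses with sacrifice 5 h (n = 5) or 7 h (n = 6) after the last dose. Ovaries and uterus were homogenized, 20 μg protein was run by SDS-PAGE, and the blot was probed for ERα and normalized to β-actin.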

[18] = biological target: T1, Estrogen receptor (Homo sapiens) (UniProt P03372); assay: Induction of degradation of ERalpha in human MCF7:WS8 cells at 100 nM in presence of MG-132 incubated for 24 hrs by Western blot analysis; type: cell-based
T1 sequence (whole entry): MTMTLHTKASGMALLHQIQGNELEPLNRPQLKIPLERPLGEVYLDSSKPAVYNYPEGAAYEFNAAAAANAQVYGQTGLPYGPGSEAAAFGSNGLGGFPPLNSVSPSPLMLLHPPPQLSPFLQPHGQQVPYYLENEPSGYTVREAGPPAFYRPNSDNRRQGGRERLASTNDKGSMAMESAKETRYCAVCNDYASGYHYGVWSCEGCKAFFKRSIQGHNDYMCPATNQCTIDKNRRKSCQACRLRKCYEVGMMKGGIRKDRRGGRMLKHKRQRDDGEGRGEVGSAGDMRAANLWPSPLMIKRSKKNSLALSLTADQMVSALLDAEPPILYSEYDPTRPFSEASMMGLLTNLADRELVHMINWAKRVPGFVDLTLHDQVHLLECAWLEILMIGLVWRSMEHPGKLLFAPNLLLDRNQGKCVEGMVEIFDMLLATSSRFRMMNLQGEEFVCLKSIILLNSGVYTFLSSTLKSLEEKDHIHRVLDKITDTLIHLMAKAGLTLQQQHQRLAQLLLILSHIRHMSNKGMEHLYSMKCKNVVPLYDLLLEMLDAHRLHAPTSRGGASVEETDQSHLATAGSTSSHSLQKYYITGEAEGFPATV

Mus musculus [19] = assay: In vivo degradation of ERalpha in C57BL/6 mouse at 50 mg/kg, po measured after 7 hrs by Western blot analysis; type: functional, organism-based; how it was run: as §3

Question: With `Cc1c(-c2ccc(O)cc2)n(Cc2ccc(OCCN3CCCCCC3)cc2)c2ccc(O)cc12` as the molecule, how does the Activity (Rattus norvegicus [1]) read?
Answer: Its Activity is “inactive”.

Question: For `C[C@]12CC[C@@H]3c4ccc(O)cc4C[C@@H](CCCCCCCCC[S+]([O-])CCCC(F)(F)C(F)(F)F)[C@H]3[C@@H]1CC[C@@H]2O` (some centres undefined) [FULVESTRANT], which Activity (T47D [2]) is on record?
Answer: The Activity was “Active”.

Question: What about the Activity (Homo sapiens [3]) of the same molecule?
Answer: The Activity was “Active”.

Question: And the Activity (Homo sapiens [4])?
Answer: Its Activity is “Active”.

Question: What about the Emax [5] of the same molecule?
Answer: The Emax was 48%.

Question: What about the Activity (Rattus norvegicus [6]) of the same molecule?
Answer: The Activity was “inactive”.

Question: And the concentration at 2 h [7]?
Answer: Its concentration at 2 h is 47.4 nM.

Question: And the concentration at 0.5 h [8]?
Answer: Its concentration at 0.5 h is 0.7 nM.

Question: What about the Activity (MCF7:TAM1 [9]) of the same molecule?
Answer: The Activity was “Active”.

Question: And the concentration at 0.5 h [10]?
Answer: The concentration at 0.5 h was 31.2 nM.

Question: And the Emax [11]?
Answer: The Emax was 66%.

Question: What about the Activity (T47D [12]) of the same molecule?
Answer: The Activity was “Active”.

Question: What about the Activity (MCF7:TAM1 [13]) of the same molecule?
Answer: Its Activity is “Active”.

Question: And the concentration at 2 h [14]?
Answer: Its concentration at 2 h is 301 nM.

Question: And the IC50 [15]?
Answer: The IC50 was 0.603 nM.

Question: What about the Activity (T47D [16]) of the same molecule?
Answer: The Activity was “Active”.

Question: With `Cc1cc(Cl)cc(C)c1C(=O)c1sc2cc(O)ccc2c1Oc1ccc(/C=C/C(=O)O)cc1` as the molecule, how does the Activity (Mus musculus [17]) read?
Answer: Its Activity is “Active”.

Question: And the Activity [18]?
Answer: Its Activity is “Active”.

Question: What about the Activity (Mus musculus [19]) of the same molecule?
Answer: Its Activity is “Active”.
